An excerpt weighted towards active compounds, which were near 2.7% of everything screened.
PG9 binder: PG9 antibody binding by small molecule; TR-FRET gp120-PG9 antibody binding; inhibition, % at 6.7 µM; 360,000 tested, 0.43% active; AID 624416; in the data active means inhibition above about 8.5%
NR2E3 ag-1: agonists of human NR2E3 nuclear receptor. inhibition of corepressor binding, % at 3.98 µM. 360,000 tested, 0.35% active. CHO-S Gal4-NCOR/VP16-NR2E3 two-hybrid, luciferase. Q9Y5X4. AID 602229;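 active means inhibition above the mean of all tested compounds plus 3 SD, cut at about 70% in these data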;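 further: higher means lower luciferase signal from less NR2E3 corepressor binding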
Target sequence (Q9Y5X4 whole entry, looked up, the tested form may be a part): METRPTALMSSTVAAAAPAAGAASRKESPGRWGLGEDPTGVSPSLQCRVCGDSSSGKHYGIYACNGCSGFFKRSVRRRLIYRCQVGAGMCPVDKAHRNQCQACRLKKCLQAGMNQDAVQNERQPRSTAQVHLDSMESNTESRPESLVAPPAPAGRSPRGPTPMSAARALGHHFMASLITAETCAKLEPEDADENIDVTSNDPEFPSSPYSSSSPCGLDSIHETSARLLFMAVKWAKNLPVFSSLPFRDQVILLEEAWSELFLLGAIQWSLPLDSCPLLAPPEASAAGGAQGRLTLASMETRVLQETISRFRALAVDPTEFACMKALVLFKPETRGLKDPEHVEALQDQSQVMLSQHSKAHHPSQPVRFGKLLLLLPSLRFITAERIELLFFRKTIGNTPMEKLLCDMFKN
Rev-erbA mod: Rev-erb alpha (human) modulation; P20393; Rev-erbα–FITC-DNA binding, fluorescence polarization, 90 min; activity, % at 10 µM; 370,000 tested, 0.79% active;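 active means activity above about 14%, limit read from the data; passing the limit was not always enough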
MC4R ag barr: human MC4R agonism via beta-arrestin; U2OS MC4R beta-arrestin complementation, luminescence; percent of melanotan II response, DMSO zero; activation, % at 8.9 µM; 360,000 tested, 0.98% active; AID 540308;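 active means activation above a per-plate cutoff, the mean activation of sample wells on that plate plus 3 SD, cut at about 8% in these data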
NR2E3 ag-2: agonists of human nuclear receptor NR2E3 | GST-NR2E3/biotin-RetCOR TR-FRET, 1536-well | inhibition of corepressor binding, % at 4.78 µM | 320,000 tested, 0.12% active;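 active means percent inhibition above the cutoff of mean plus 3 SD of all tested compounds, set per screening campaign, cut at about 20% in these data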
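Test system – NR2E3–RetCOR corepressor complex · Quantity – NR2E3 fusion 1.35 nM · Buffer or medium – Tris pH 7.5 · Incubation – Compound–protein incubation for 5 h at 4 °C · Technique – TR-FRET, Eu(K)-anti-GST donor, streptavidin-D2 acceptor, ex 340, em 617/671 nm · Evaluation – percent inhibition of 671/617 nm emission ratio versus biotin and DMSO controls · Plate – 1536-well format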
MC4R antagonist: human MC4R antagonism in cAMP assay. AID 540295. inhibition, % at 6.5 µM. 360,000 tested, 0.48% active. MC4R-expressing cells, MTII-stimulated cAMP, LANCE TR-FRET. P32245;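 active means inhibition above its plate's cutoff, the mean of tested wells on that plate plus 3 SD, cut at about 29% in these data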
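Test system: U2OS cells stably expressing human melanocortin 4 receptor (MC4R); also added: Melanotan II challenge; compound: 6.5 µM single dose; timing: 30-min compound preincubation, 1-h Melanotan II challenge, 1-h detection, room temperature; signal: Eu-cAMP/anti-cAMP TR-FRET, emission 671 nm; repeats: one well per compound, no replicates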
Rev-erbA confirm: confirmation of modulators of human Rev-erb alpha DNA binding; shares compounds with Rev-erbA mod; Rev-erb alpha FITC-DNA binding, fluorescence polarization, 90 min; activation, % at 25 µM; 3,000 tested, 61% active;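 active means activation at or above a set limit, or at least 3 SD above the negative control mean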
Of the large screens only hits and unclear results are named; the others gave an inactive call (follow-up assays come after a bar, where shown); ! = not active in a repeat.

Cc1ccc(C(c2sc3nc(C)nn3c2O)N2CCN(CCO)CC2)cc1 (centres undefined)	Rev-erbA mod 17.0 | Rev-erbA confirm inactive
O=C(CNc1ccc(C(F)(F)F)cc1)Nc1cccc(S(=O)(=O)N2CCCC2)c1	none
CCCn1c(SCN2C(=O)c3ccccc3C2=O)nc2cc(Cl)ccc2c1=O	Rev-erbA mod 39.3 | Rev-erbA confirm inactive
CCC(C)(C)NC(=O)C(c1sccc1C)N(Cc1ccco1)C(=O)c1csnn1 (centres undefined)	none
COc1ccc(CC(=O)Nc2nn(C)c3nc4c(C)cccc4cc23)cc1	Rev-erbA mod 28.3 | Rev-erbA confirm inactive
O=C(CCCCCNc1nc(=S)[nH]c2ccccc12)NCCc1c[nH]c2ccccc12	none
CCCCN(CCCC)S(=O)(=O)c1ccc(NS(=O)(=O)c2ccc(NC(C)=O)cc2)cc1	none (no result: PG9 binder)
Cc1cccc(N2CCN(S(=O)(=O)c3ccc4c(c3)C(C)(C)C(=O)N4C)CC2)c1C	none
O=C(NCc1ccccc1Cl)c1ccc2c(=O)n(CCCN3CCCC3=O)c(=S)[nH]c2c1	Rev-erbA mod 29 | Rev-erbA confirm 18
Cc1ccc(-c2nc3ccccc3n3nnnc23)cc1	none (no result: NR2E3 ag-2)
COc1nc(-c2ccc(Cl)cc2)ccc1-c1noc(-c2ccco2)n1	Rev-erbA mod 31.5 | Rev-erbA confirm inactive
O=C1CCCC2=C1C1(CCCC1)N=C(Nc1nc3ccccc3o1)N2	Rev-erbA mod 21! (no result: NR2E3 ag-2) | Rev-erbA confirm inactive
